{"source": "paper PMC3361572", "about": "(Chemistry & biology, 2012)", "key": {"hMAGL": {"target": "T1, hMAGL (Homo sapiens, UniProt Q99685)", "T1 sequence (Q99685 1-303)": "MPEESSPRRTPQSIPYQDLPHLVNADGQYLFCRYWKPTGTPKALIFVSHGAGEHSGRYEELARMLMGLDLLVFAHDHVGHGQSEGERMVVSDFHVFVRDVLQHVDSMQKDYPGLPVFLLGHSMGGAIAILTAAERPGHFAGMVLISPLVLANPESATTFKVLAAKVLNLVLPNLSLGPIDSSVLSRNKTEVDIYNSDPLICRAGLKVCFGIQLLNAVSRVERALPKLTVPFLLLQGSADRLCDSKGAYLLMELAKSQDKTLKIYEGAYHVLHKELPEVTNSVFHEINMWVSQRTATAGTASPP", "assay": "competitive ABPP, proteomes of transiently transfected HEK293T cells", "type": "biochemical", "conditions": "read-out: IC50 (95% CI), human MAGL, transfected HEK293T cell proteome"}, "FAAH [1]": {"target": "T2, FAAH (Mus musculus, UniProt O08914)", "T2 sequence (O08914 1-579)": "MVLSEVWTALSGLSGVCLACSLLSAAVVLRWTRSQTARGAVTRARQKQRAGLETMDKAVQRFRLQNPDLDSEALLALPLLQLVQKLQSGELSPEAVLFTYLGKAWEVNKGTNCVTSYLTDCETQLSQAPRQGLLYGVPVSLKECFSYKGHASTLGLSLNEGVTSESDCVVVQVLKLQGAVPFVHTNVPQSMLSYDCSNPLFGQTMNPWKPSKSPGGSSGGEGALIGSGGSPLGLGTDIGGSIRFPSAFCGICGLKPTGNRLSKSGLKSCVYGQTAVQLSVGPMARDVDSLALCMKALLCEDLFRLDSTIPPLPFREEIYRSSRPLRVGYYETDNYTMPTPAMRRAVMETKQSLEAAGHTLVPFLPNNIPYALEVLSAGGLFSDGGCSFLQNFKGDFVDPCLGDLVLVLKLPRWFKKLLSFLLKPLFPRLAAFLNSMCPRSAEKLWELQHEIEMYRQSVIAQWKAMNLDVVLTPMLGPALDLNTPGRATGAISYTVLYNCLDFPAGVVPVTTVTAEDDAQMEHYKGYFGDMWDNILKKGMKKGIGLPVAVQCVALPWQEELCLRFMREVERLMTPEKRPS", "assay": "competitive ABPP of brain from inhibitor-treated mice", "type": "in vivo"}, "MAGL [2]": {"target": "T3, MAGL (Rattus norvegicus, UniProt Q8R431)", "T3 sequence (Q8R431 1-303)": "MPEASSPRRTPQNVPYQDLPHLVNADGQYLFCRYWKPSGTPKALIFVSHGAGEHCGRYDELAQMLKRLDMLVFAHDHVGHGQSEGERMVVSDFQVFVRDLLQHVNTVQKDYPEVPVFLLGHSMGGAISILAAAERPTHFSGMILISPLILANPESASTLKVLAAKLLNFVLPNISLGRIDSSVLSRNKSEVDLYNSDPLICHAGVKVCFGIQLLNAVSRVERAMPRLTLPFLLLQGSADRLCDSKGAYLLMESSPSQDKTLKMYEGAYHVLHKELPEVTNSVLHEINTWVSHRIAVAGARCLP", "assay": "brain 2-AG hydrolytic activity from KML29-treated rats", "type": "in vivo", "conditions": "4 h", "procedure,_shortened": "(§1)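 Wistar rats received the test compound i.p. (1–40 mg kg−1 in saline:emulphor:ethanol 18:1:1) or vehicle and were killed after 4 h. Brain MAGL and FAAH activities were measured as hydrolysis of 2-AG and AEA, respectively. Means ± SEM, n = 3 rats/group, compared with vehicle-treated rats.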"}, "MAGL [3]": {"target": "T4, MAGL (Mus musculus, UniProt O35678)", "T4 sequence (O35678 1-303)": "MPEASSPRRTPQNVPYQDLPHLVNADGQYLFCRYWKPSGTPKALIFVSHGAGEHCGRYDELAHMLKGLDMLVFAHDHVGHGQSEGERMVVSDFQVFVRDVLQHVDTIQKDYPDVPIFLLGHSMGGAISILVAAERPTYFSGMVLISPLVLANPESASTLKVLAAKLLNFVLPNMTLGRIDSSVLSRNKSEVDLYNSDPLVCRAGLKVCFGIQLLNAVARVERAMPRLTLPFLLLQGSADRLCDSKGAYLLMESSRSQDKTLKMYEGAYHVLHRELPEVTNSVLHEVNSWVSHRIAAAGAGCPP", "assay": "gel-based ABPP of peripheral tissues from inhibitor-treated mice", "type": "in vivo", "conditions": "1 mg kg^−1 p.o., 4 h, liver, lung, spleen"}, "FAAH [4]": {"target": "T2, FAAH", "assay": "competitive ABPP, mouse brain membrane proteome", "type": "biochemical", "conditions": "mouse brain proteome, concentration range tested 0.001–50 μM", "procedure,_shortened": "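Brain (mouse or rat) or mouse lung proteomes were preincubated with the test compound, then treated with the serine hydrolase probe FP-Rh. Samples were separated by SDS-PAGE and read by in-gel fluorescence scanning. Inhibition was taken as reduced FP-Rh labelling of MAGL, ABHD6, FAAH or CES bands, and IC50 values were calculated from quantified gel bands. Three independent experiments.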"}, "FAAH [5]": {"target": "T5, FAAH (Rattus norvegicus, UniProt P97612)", "T5 sequence (P97612 1-579)": "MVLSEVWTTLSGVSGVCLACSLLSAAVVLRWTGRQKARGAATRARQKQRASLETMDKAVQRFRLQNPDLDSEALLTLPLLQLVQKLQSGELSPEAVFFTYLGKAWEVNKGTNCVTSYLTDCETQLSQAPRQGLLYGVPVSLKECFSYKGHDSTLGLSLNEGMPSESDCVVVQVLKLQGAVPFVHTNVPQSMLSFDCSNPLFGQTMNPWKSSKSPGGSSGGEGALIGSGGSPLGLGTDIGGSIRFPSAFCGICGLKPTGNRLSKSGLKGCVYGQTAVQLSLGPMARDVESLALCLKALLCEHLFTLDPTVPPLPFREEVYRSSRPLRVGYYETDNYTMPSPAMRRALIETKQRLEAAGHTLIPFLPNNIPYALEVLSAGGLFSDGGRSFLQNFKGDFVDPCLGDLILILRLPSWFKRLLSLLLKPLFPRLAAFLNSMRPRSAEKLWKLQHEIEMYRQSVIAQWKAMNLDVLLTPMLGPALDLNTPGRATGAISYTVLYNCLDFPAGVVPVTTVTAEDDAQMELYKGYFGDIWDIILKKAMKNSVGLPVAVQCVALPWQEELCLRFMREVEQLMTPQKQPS", "assay": "brain AEA hydrolytic activity from KML29-treated rats", "type": "in vivo", "conditions": "1–40 mg kg^−1 i.p., 4 h", "procedure,_shortened": "as §1"}}, "note": "“Also recorded” adds a separate entry of the source."}
{"smiles": "O=C(OC(C(F)(F)F)C(F)(F)F)N1CCC(C(O)(c2ccc3c(c2)OCO3)c2ccc3c(c2)OCO3)CC1", "note": "[KML29]", "values": [{"measurement": "IC50", "setting": "hMAGL", "result": 5.9, "unit": "nM"}, {"measurement": "brain FAAH inhibition, chronic dosing", "setting": "FAAH [1]; 40 mg kg^−1 p.o., six days", "result": "selectively inhibited MAGL without any effect on FAAH"}, {"measurement": "selectivity over brain FAAH", "setting": "FAAH [1]; all doses tested 1–40 mg kg^−1 p.o., 4 h", "result": "complete selectivity over FAAH"}, {"measurement": "selectivity for MAGL over FAAH during time course", "setting": "FAAH [1]; single oral dose 20 mg kg^−1, 24 h time course", "result": "complete selectivity for MAGL over FAAH"}, {"measurement": "decrease of brain 2-AG hydrolytic activity", "setting": "MAGL [2]; 20 mg kg^−1 i.p.", "result": 50, "unit": "%"}, {"measurement": "decrease of brain 2-AG hydrolytic activity", "setting": "MAGL [2]; 40 mg kg^−1 i.p.", "result": 80, "unit": "%"}, {"measurement": "MAGL inhibition in peripheral tissues", "setting": "MAGL [3]", "result": "near-complete blockade of MAGL"}, {"measurement": "FAAH inhibition / cross-reactivity (gel-based ABPP)", "setting": "FAAH [4]", "result": "No inhibition of FAAH was detected; also recorded: complete selectivity for MAGL over FAAH"}, {"measurement": "brain AEA hydrolytic activity", "setting": "FAAH [5]", "result": "not affected at any dose"}]}
